In the library only some 1.8% were active in any assay of this set; here they are far more common.
HTRA1 inhibitor: HTRA1 serine protease inhibitors, primary screen, biochemical, fluorescence polarization, HTS | Q92743 | recombinant HTRA1, FP-rhodamine activity-based probe | inhibition, % at 5.96 µM | 340,000 tested, 0.5% active; in the data active = inhibition above about 36%
ARNT-TACC3 inh: disruptors of ARNT/TACC3 protein interaction, primary screen, biochemical, AlphaScreen, single concentration; AID 623870, 2012; Transforming acidic coiled-coil-containing protein 3 (Homo sapiens), Q9Y6A5; 390,000 tested, 0.66% active; inhibition, % at 9.99 µM; AlphaScreen His-ARNT PAS-B/GST-TACC3 binding, luminescence; TACC3 fragment carries E629A point mutation;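 active = mean inhibition of replicates at least 50% and at least half of replicates each reaching 50%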
TCR-CD3 inh: inhibitors of human TCR-CD3 interaction, primary screen, biochemical, fluorescence, TAMRA-labeled TCR probe | 360,000 tested, 0.37% active | T-cell receptor (TCR) | inhibition, % at 9.4 µM;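 also: recombinant mutant TCR 2C K166C tagged with TAMRA read by polarization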
ABHD4 inh: ABHD4 inhibitors, primary screen, biochemical, fluorescence polarization, mouse; (Lyso)-N-acylphosphatidylethanolamine lipase (Mus musculus), Q8VD66; purified mABHD4, FP-Rh probe fluorescence polarization; inhibition, % at 8.92 µM; 370,000 tested, 0.54% active; AID 720543, 2013;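 active = inhibition exceeding the mean over every tested compound plus 3 SD, cut at about 30% in these data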
Target sequence (Q8VD66 whole entry, looked up): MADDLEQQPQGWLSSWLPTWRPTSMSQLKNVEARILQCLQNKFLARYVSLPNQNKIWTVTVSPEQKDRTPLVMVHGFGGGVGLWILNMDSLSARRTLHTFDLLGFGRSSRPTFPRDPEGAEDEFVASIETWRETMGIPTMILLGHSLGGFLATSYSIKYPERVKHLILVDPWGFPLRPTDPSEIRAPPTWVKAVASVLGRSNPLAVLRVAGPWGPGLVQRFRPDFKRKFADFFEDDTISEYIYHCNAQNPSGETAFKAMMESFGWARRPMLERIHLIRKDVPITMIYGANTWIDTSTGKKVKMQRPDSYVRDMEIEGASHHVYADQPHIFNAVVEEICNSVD
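System: mouse ABHD4 enzyme, wild type / Medium: HEPES pH 7.0, NaCl, Pluronic buffer / Reagent: FP-Rh activity-based fluorescent probe / Control set: S159A mutant high control, sample median low control / Detection: fluorescence polarization with parallel and perpendicular emission, 525/598 nm / Schedule: 45 min + 60 min at 25 °C / Compound dosing: 8.92 µM, single dose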
SIAE primary: human SIAE inhibitors, primary screen, biochemical, fluorescence polarization, FP-Rh probe, 1536-well HTS | SIAE FP-Rh probe binding | inhibition, % at 9.66 µM | 370,000 tested, 0.69% active | AID 1053197, 2014;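 active = inhibition above a cutoff: mean of compounds within the control limits plus 3 SD of those, cut at about 17% in these data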
BSA probe FL: compounds interfering with TAMRA-BSA probe, counter-screen for TCR-CD3 interaction inhibitor project, biochemical, fluorescence, TAMRA-labeled BSA; AID 652035, 2013; shares compounds with TCR-CD3 inh; TAMRA-labeled BSA probe fluorescence counterscreen; 1,200 tested, 10% active; inhibition, % at 9.4 µM; in the data active = inhibition above about 23%
TCR-CD3 conf: TCR-CD3 interaction inhibitors, retest, confirmation, biochemical, fluorescence, TAMRA-labeled TCR probe; shares compounds with TCR-CD3 inh; TAMRA-labeled TCR probe fluorescence binding assay; inhibition, % at 9.4 µM; 1,200 tested, 48% active; AID 652036, 2013
mABHD4 conf: ABHD4 inhibitors, retest, confirmation, biochemical, fluorescence polarization, mouse; shares compounds with ABHD4 inh; purified mABHD4, FP-Rh probe fluorescence polarization; inhibition, % at 8.92 µM; 1,800 tested, 55% active;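 active = mean inhibition across replicates above the hit cutoff set in the primary screen, cut at about 30% in these data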
A number is an active result; . = inactive; / = no result given. Rule as the data show it, unless noted: active = inhibition above about 19%; inactive = the rest.

SMILES	HTRA1 inhibitor	ARNT-TACC3 inh	TCR-CD3 inh	ABHD4 inh	SIAE primary	BSA probe FL	TCR-CD3 conf	mABHD4 conf
O=S(=O)(c1ccc(Br)cc1Cl)N1CCN(CCO)CC1	.	.	.	.	.	/	/	/
O=C1NC(=S)S/C1=C\C=C\c1ccc([N+](=O)[O-])o1	.	.	31.7	41.6	.	.	28.7	.
CNC(=S)N/N=C/c1cn(CCOc2ccccc2OC)c2ccccc12	.	.	.	.	.	/	/	/
O=C(OCc1ccccc1)c1ccc(Br)o1	.	.	48.2	.	.	.	.	/
O=C1C=CC(=O)c2c(O)c(N3CCN(CCO)CC3)c(Cl)c(O)c21	.	31.1	62.8	35.2	.	.	38.8	78.6
c1ccc(C2OC3c4cccc5cccc(c45)C3N2c2ccccc2)cc1 (configuration not stated)	.	.	25.5	47.8	.	.	.	.
NC(=O)CSc1nnc(-c2cccs2)n1Cc1ccco1	.	.	.	.	.	/	/	/
N#C/C(=C\c1cc(O)c(O)c(O)c1)C(N)=O	.	.	31.7	38.5	.	.	.	.
COc1ccc(S(=O)(=O)N(C)C[C@@H]2Oc3ccc(NC(=O)NC4CCCCC4)cc3C(=O)N([C@@H](C)CO)C[C@H]2C)cc1	/	.	/	/	/	/	/	/
CCN=c1scc(-c2ccco2)n1/N=C/c1ccc(O)cc1	.	.	.	.	.	/	/	/
O=C1C(=Cc2ccco2)CCC1=Cc1ccco1	.	.	45.4	30.5	.	.	.	.
O=[N+]([O-])c1ccc(O)c(/C=N/NC(=S)Nc2ccc(Cl)cc2Cl)c1	.	.	22.9	34.6	.	.	32.5	.
O=C(Cc1ccncc1)NCC[C@@H]1CC[C@H](NC(=O)C2CCOCC2)[C@@H](CO)O1	/	.	/	/	/	/	/	/
O=C(N/N=C/c1ccncc1)c1cc([N+](=O)[O-])cc([N+](=O)[O-])c1O	.	.	38.1	31.8	.	.	48.3	36.0
C[C@H](NC(=O)C[C@@H]1CC[C@H]2[C@@H](COC[C@@H](O)CN2Cc2cc(F)ccc2F)O1)c1ccccc1	/	.	/	/	/	/	/	/
O=C(C[C@@H]1CC[C@@H]2[C@H](COC[C@@H](O)CN2Cc2cccc(C(F)(F)F)c2)O1)NCc1ccc(F)cc1	/	.	/	/	/	/	/	/
Oc1cc2c(cc1O)[C@H]1c3ccc(O)c(O)c3OC[C@@]1(O)C2	.	.	128.5	33.0	.	65.1	115.5	.
CCC(NC(=O)Nc1ccc(O)cc1)(C(F)(F)F)C(F)(F)F	.	.	28.4	61.9	.	.	.	.
CCOC(=O)c1c(C)nc2sc(C(=O)Nc3ccc(C(C)=O)cc3)c(N)c2c1-c1ccc(OC)cc1	.	.	24.5	.	.	.	.	/
CNC[C@H]1OCCCC[C@H](C)Oc2ccc(NS(C)(=O)=O)cc2C(=O)N([C@@H](C)CO)C[C@@H]1C	/	.	/	/	/	/	/	/
O=C(COC(=O)c1c2c(nc3ccccc13)/C(=C/c1ccco1)CC2)NC1CCCC1	59.9	.	22.7	50.8	26.9	.	.	.
CN(C[C@@H]1[C@H](c2ccccc2)[C@@H](CO)N1C(=O)C1CC1)C(=O)c1ccccn1	/	.	/	/	/	/	/	/
CCN(CC)c1cccc(OCC(=O)N(C)CCC#N)c1	.	/	21.2	63.5	.	.	.	.
CCN1C[C@@H](C)[C@H](OC)CN(C)C(=O)c2cc(NC(=O)NC(C)C)ccc2OC[C@H]1C	/	.	/	/	/	/	/	/
O=C(Nc1ccccc1)Nc1ccc2c(c1)[C@@H]1C[C@H](CC(=O)N3CCCCC3)O[C@H](CO)[C@@H]1O2	/	.	/	/	/	/	/	/

Source: PubChem (several laboratories)
